According to ChEMBL document CHEMBL1154125, “Ebenfurans IV-VIII from Onobrychis ebenoides: evidence that C-prenylation is the key determinant of the cytotoxicity of 3-formyl-2-arylbenzofurans” (J Nat Prod, 2008):

Tests used:
MCF7 [1] = assay: Cytotoxicity against human MCF7 cells at 10 uM by MTT assay relative to control in absence of 17-beta-estradiol; type: functional
Method in brief: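 MCF-7 cells were grown in phenol red-free MEM with 5% dextran-charcoal-stripped FBS and vehicle (DMSO) only. They were exposed for 3 days to agents dissolved in DMSO: test compounds at 10 µM, 17β-estradiol at 0.1 nM, ICI 182,780 at 1 µM. MTT formazan was read at 550 nm. Efficacy = OD test × 100/OD vehicle control, given as mean ± SEM of at least three independent assays.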

MCF7 [2] = assay: Cytotoxicity against human MCF7 cells at 10 uM by MTT assay relative to control in presence of 17-beta-estradiol; type: functional
Method in brief: (§1)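 MCF-7 cells were kept in phenol red-free MEM with 5% dextran-charcoal-stripped FBS supplemented with 0.1 nM 17β-estradiol. They were treated for 3 days with test compounds at 10 µM, 17β-estradiol at 0.1 nM, or ICI 182,780 at 1 µM, all in DMSO. MTT conversion was read at 550 nm. OD × 100/OD of estradiol-alone control, mean ± SEM, ≥3 independent assays.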

MCF7 [3] = assay: Cytotoxicity against human MCF7 cells by MTT assay in absence of 17-beta-estradiol; type: functional, cell-based
Method in brief: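 Cells were grown in steroid-depleted medium (phenol red-free MEM, 5% dextran-charcoal FBS) plus DMSO vehicle. Increasing concentrations of agents in DMSO were applied for 3 days. Viable cells were estimated from MTT formazan absorbance at 550 nm. EC50 = concentration giving 50% of efficacy, computed only for statistically significant effects.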

[4] = target: T1, Estrogen receptor (Homo sapiens) (UniProt P03372); assay: Binding affinity to recombinant ERalpha by fluorescence polarization assay relative to 17-beta-estradiol
T1 sequence (whole entry): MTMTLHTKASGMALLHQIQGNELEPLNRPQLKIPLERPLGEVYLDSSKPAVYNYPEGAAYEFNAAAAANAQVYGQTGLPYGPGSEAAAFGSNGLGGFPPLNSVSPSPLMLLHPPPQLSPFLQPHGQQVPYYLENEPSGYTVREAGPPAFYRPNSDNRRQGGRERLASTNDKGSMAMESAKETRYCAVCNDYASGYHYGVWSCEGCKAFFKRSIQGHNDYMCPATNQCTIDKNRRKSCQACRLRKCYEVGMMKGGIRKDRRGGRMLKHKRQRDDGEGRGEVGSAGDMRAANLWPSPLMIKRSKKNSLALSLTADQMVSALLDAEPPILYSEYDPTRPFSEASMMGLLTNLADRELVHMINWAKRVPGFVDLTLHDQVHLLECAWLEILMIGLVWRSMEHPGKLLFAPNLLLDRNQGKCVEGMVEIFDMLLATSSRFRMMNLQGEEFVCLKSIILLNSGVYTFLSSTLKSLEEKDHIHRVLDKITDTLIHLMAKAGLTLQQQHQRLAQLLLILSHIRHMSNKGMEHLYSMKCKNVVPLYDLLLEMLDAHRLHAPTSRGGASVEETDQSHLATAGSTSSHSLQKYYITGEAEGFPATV

MCF7 [5] = assay: Cytotoxicity against human MCF7 cells by MTT assay in presence of 17-beta-estradiol; type: functional, cell-based
Method in brief: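 In phenol red-free MEM with 5% dextran-charcoal-treated FBS containing 0.1 nM 17β-estradiol, MCF-7 cultures received increasing concentrations of agents (DMSO solutions) for 3 days. Readout was MTT formazan absorbance at 550 nm relative to cells given the hormone alone. EC50 = concentration reaching 50% of efficacy, derived only for statistically significant effects.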

MCF7 [6] = assay: Cytotoxicity against human MCF7 cells at 1 uM by MTT assay relative to control in the absence of 17-beta-estradiol; type: functional
Method in brief: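 MCF-7 cells in phenol red-free MEM with 5% dextran-charcoal-stripped FBS, vehicle (DMSO) only, no estradiol. ICI 182,780 at 1 µM applied for 3 days. Viable cells assessed by MTT formazan absorbance at 550 nm. Efficacy = OD treated ×100/OD vehicle control; mean ± SEM of at least three independent assays.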

MCF7 [7] = assay: Cytotoxicity against human MCF7 cells at 1 uM by MTT assay relative to control in presence of 17-beta-estradiol; type: functional
Method in brief: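 MCF-7 cells in phenol red-free MEM with 5% dextran-charcoal-stripped FBS, supplemented with 0.1 nM 17β-estradiol. Treated with ICI 182,780 at 1 µM (DMSO) for 3 days. MTT conversion to formazan read at 550 nm. Efficacy = OD treated ×100/OD of estradiol-alone control; mean ± SEM of ≥3 independent assays.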

MCF7 [8] = assay: Cytotoxicity against human MCF7 cells at 0.1 nM by MTT assay relative to control in absence of 17-beta-estradiol; type: functional
MCF7 [9] = assay: Cytotoxicity against human MCF7 cells at 0.1 nM by MTT assay relative to control in presence of 17-beta-estradiol; type: functional; method in brief: as §1

Structure (SMILES) | Activity (MCF7 [1]) [%] | Activity (MCF7 [2]) [%] | EC50 (MCF7 [3]) [µM] | relative binding affinity (RBA) [4] | EC50 (MCF7 [5]) [µM] | Activity (MCF7 [6]) [%] | Activity (MCF7 [7]) [%] | Activity (MCF7 [8]) [%] | Activity (MCF7 [9]) [%]
COc1cc2oc(-c3ccc(O)cc3O)c(C=O)c2c(O)c1CC=C(C)C [EBENFURAN III] | 47 | 31 | 2.6 | 0.09 | 2.9 |  |  |  | 
COc1cc(O)ccc1-c1oc2cc(OC)c(CCC(C)(C)O)c(O)c2c1C=O [EBENFURAN VI] | 154 | 118 | 4.8 | 0.06 |  |  |  |  | 
COc1cc2oc(-c3ccc(O)cc3O)c(C=O)c2c(O)c1CCC(C)(C)O [EBENFURAN V] | 115 | 98 |  | 0.23 |  |  |  |  | 
C=C(C)C(O)Cc1c(OC)cc2oc(-c3ccc(O)cc3O)c(C=O)c2c1O (stereo not drawn) [EBENFURAN VII] | 123 | 79 |  | 0.94 |  |  |  |  | 
COc1cc(O)ccc1-c1oc2cc(OC)c(CC=C(C)C)c(O)c2c1C=O [EBENFURAN IV] | 54 | 31 | 6.7 | 0.46 | 3.9 |  |  |  | 
COc1cc(O)c2c(C=O)c(-c3ccc(O)cc3O)oc2c1 [EBENFURAN II] | 111 | 64 |  | 0.18 | 5.5 |  |  |  | 
C[C@]12CC[C@@H]3c4ccc(O)cc4C[C@@H](CCCCCCCCC[S+]([O-])CCCC(F)(F)C(F)(F)F)[C@H]3[C@@H]1CC[C@@H]2O (stereo partly drawn) [FULVESTRANT] |  |  |  |  |  | 103 | 63 |  | 
C[C@]12CC[C@@H]3c4ccc(O)cc4CC[C@H]3[C@@H]1CC[C@@H]2O [ESTRADIOL] |  |  |  |  |  |  |  | 163 | 104
